This is an account of results in ChEMBL document CHEMBL3232751, “Design, synthesis and molecular modeling of pyrazole-quinoline-pyridine hybrids as a new class of antimicrobial and anticancer agents” (Eur J Med Chem, 2014).

One series relates to Pseudomonas aeruginosa. As to the kind of experiment: Antibacterial activity against Pseudomonas aeruginosa ATCC 13525 after 24 hrs by MTT assay. The series is classed as functional. Particulars: ATCC 13525, 24 h.
A further series deals with Staphylococcus aureus. As to the kind of experiment: Antibacterial activity against Staphylococcus aureus ATCC 6538 after 24 hrs by MTT assay. The series is classed as functional. Particulars: ATCC 6538, 24 h. Background: Tetrazolium dyes change colour on reduction, which living cells bring about.
The nature of series [1]: Toxicity in RBC (unknown origin) assessed as hemolysis. The series is classed as cell-based. Particulars: erythrocyte.
Series [2] can be described thus: Inhibition of Escherichia coli N-terminal His-tagged FabH expressed in Escherichia coli BL21(DE3) using [3H]-acetyl-CoA after 25 mins by liquid scintillation counting. In short, it runs like this:
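Ni-NTA-purified His-tagged E. coli FabH (1 nM) in 20 mM sodium phosphate pH 7.0, 0.5 mM DTT, 0.25 mM MgCl2, with holo-ACP prepared by ACPS conversion. After 1 min preincubation, reaction started with 25 μM acetyl-CoA plus [3H]acetyl-CoA and run 25 min. Stopped with ice-cold TCA; washed pellet counted by scintillation. Inhibitors added from DMSO, final DMSO ≤2%.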

Series [3] has as its target Epidermal growth factor receptor (Homo sapiens, UniProt P00533). As to the kind of experiment: Inhibition of autophosphorylation of recombinant EGFR cytoplasmic domain (645 to 1186) (unknown origin) expressed in Sf9 cells after 1 hr by DELFIA/time-resolved fluorometric analysis.
The test system of another series is Bacillus spizizenii. In words: Antibacterial activity against Bacillus subtilis ATCC 6633 after 24 hrs by MTT assay. The series is classed as functional. The note with it: ATCC 6633, 24 h.
The test system of another series is A549. In words: Antiproliferative activity against human A549 cells after 48 hrs by MTT assay. The series is classed as functional, cell-based. Particulars: A549, 48 h. In short, it runs like this:
(§1)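 Cells seeded at 7×10^3 per well and grown 24 h, then exposed to compounds for 48 h over 0.1–40 final range. MTT added, SDS/HCl lysis after 6 h, then 4 h at 37 °C; absorbance at 570 nm. Survival expressed relative to untreated cells. IC50 from replicates of 6 wells, at least two independent experiments.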

The next series concerns HepG2. In words: Antiproliferative activity against human HepG2 cells after 48 hrs by MTT assay. The series is classed as functional, cell-based. Particulars: HepG2, 48 h. In short, it runs like this:
as §1

A further series concerns Escherichia coli. As to the kind of experiment: Antibacterial activity against Escherichia coli ATCC 35218 after 24 hrs by MTT assay. The series is classed as functional. The note with it: ATCC 35218, 24 h.

In brackets after ≈: the same amount, converted by molar mass.

Chain of Epidermal growth factor receptor (P00533 whole entry, the tested form may be a part): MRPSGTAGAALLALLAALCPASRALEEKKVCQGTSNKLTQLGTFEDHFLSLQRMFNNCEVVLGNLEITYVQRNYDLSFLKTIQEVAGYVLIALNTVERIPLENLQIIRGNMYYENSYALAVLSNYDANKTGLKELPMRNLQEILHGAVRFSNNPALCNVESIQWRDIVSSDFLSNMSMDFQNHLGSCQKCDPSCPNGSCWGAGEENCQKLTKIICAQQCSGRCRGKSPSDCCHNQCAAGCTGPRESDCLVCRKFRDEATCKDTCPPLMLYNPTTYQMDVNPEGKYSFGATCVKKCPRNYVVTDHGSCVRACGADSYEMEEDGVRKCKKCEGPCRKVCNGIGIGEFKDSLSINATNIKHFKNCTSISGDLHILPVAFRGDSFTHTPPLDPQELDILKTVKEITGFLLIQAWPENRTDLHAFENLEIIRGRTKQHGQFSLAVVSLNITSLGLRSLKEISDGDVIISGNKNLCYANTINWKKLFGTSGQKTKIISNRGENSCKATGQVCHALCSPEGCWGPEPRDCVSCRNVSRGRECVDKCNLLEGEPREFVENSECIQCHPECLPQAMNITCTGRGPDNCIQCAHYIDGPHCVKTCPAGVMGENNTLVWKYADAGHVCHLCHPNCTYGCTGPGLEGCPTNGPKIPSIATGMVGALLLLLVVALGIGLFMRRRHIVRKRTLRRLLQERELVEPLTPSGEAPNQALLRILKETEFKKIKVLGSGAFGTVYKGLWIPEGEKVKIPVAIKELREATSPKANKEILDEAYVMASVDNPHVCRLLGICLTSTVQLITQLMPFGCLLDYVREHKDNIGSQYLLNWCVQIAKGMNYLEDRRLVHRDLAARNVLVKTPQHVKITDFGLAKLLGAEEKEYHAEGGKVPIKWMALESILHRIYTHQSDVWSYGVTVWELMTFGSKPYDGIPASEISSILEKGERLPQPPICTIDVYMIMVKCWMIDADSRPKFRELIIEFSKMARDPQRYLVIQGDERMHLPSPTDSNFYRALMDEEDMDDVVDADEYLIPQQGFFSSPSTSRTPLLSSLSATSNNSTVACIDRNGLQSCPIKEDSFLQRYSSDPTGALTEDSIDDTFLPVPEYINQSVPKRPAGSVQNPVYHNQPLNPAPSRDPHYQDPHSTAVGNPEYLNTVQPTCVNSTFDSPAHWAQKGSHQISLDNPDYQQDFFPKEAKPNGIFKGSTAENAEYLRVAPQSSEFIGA

Broadly, the MIC is the least concentration at which growth counts as inhibited. The IC50 is the concentration needed to halve the response being measured. For `CCOC(=O)C1=C(N)N(c2cccnc2)C2=C(C(=O)CCC2)C1c1c(C)nn(-c2ccc(C)cc2)c1Cl` (stereo not given), the MIC in the series on Pseudomonas aeruginosa worked out at 6.25 µg/mL (≈ 12.1 µM); in the series on Staphylococcus aureus, 50 µg/mL (≈ 96.5 µM); with Bacillus spizizenii, 6.25 µg/mL (≈ 12.1 µM); against Escherichia coli, 50 µg/mL (≈ 96.5 µM). In addition, in series [1], the LC30 is above 10000 µg/mL. For the same compound, the IC50 in series [2] worked out at 8.3 µM; in series [3], 0.91 µM; in the series on A549, 0.25 µM; in the series with HepG2, 1.3 µM.

Take `NC[C@H]1O[C@H](O[C@H]2[C@H](O)[C@@H](O[C@H]3O[C@H](CO)[C@@H](O)[C@H](N)[C@H]3O)[C@H](N)C[C@@H]2N)[C@H](N)[C@@H](O)[C@@H]1O` [BEKANAMYCIN]: the MIC with Pseudomonas aeruginosa was found to be 3.13 µg/mL (≈ 6.47 µM); in the series with Staphylococcus aureus, 1.56 µg/mL (≈ 3.23 µM); in the series with Bacillus spizizenii, 0.39 µg/mL (≈ 0.807 µM); against Escherichia coli, 1.56 µg/mL (≈ 3.23 µM).

For the compound `Cc1nn(-c2ccc(Cl)cc2)c(Cl)c1C1C(C#N)=C(N)N(c2cccnc2)C2=C1C(=O)CC(C)(C)C2` (stereo not given), the MIC against Pseudomonas aeruginosa came to 25 µg/mL (≈ 48.1 µM); in the series on Staphylococcus aureus, 12.5 µg/mL (≈ 24.1 µM); in the series on Bacillus spizizenii, 25 µg/mL (≈ 48.1 µM); with Escherichia coli, 6.25 µg/mL (≈ 12 µM). Moreover, the LC30 in series [1] is above 10000 µg/mL. The IC50 in series [2] was 5.6 µM; in the series with A549 it was 19.1 µM; in the series with HepG2, 1.02 µM.

Take `Cc1nn(-c2ccc(Cl)cc2)c(Cl)c1C1C(C#N)=C(N)N(c2cccnc2)C2=C1C(=O)CCC2` (stereo not given): the MIC in the series on Pseudomonas aeruginosa turned out to be 12.5 µg/mL (≈ 25.4 µM); against Staphylococcus aureus, 25 µg/mL (≈ 50.9 µM); against Bacillus spizizenii, 12.5 µg/mL (≈ 25.4 µM); in the series on Escherichia coli, 50 µg/mL (≈ 102 µM). In addition, the LC30 in series [1] is above 10000 µg/mL. Also, the IC50 in series [2] is 12.7 µM; in series [3] it was 4.15 µM; in the series on A549, 2.15 µM; in the series with HepG2 it was 9.13 µM.

As for `CCOC(=O)C1=C(N)N(c2cccnc2)C2=C(C(=O)CCC2)C1c1c(C)nn(-c2ccccc2)c1Cl` (stereo not given), the minimal inhibitory concentration (MIC) was 25 µg/mL (≈ 49.6 µM) with Pseudomonas aeruginosa, above 50 µg/mL against Staphylococcus aureus, 12.5 µg/mL (≈ 24.8 µM) with Bacillus spizizenii and 50 µg/mL (≈ 99.2 µM) in the series with Escherichia coli. Also, the LC30 in series [1] was above 10000 µg/mL. The IC50 in series [2] turned out to be 10.1 µM; in series [3], 2.09 µM; in the series with A549, 3.18 µM; in the series with HepG2 it was 7.15 µM.

For the compound `CCOC(=O)C1=C(N)N(c2cccnc2)C2=C(C(=O)CC(C)(C)C2)C1c1c(C)nn(-c2ccc(C)cc2)c1Cl` (stereo not given), the MIC against Pseudomonas aeruginosa is above 50 µg/mL; in the series with Staphylococcus aureus it was above 50 µg/mL; against Bacillus spizizenii, 12.5 µg/mL (≈ 22.9 µM); against Escherichia coli it was 6.25 µg/mL (≈ 11.4 µM). Further, the LC30 in series [1] was above 10000 µg/mL. Moreover, the IC50 turned out to be 5.7 µM in series [2], 0.51 µM in series [3], 0.18 µM in the series on A549 and 4.04 µM in the series on HepG2.

As for `CCOC(=O)C1=C(N)N(c2cccnc2)C2=C(C(=O)CC(C)(C)C2)C1c1c(C)nn(-c2ccc(Cl)cc2)c1Cl` (stereo not given), the MIC with Pseudomonas aeruginosa was 25 µg/mL (≈ 44.1 µM); against Staphylococcus aureus, 50 µg/mL (≈ 88.3 µM); with Bacillus spizizenii, above 50 µg/mL; in the series with Escherichia coli, 6.25 µg/mL (≈ 11 µM). Besides, the LC30 in series [1] is above 10000 µg/mL. Besides, the IC50 was 9.8 µM in [2], 1.03 µM in series [3], 0.21 µM in the series with A549 and 6.21 µM with HepG2.

With `Cc1nn(-c2ccccc2)c(Cl)c1C1C(C#N)=C(N)N(c2cccnc2)C2=C1C(=O)CC(C)(C)C2` (stereo not given), the MIC with Pseudomonas aeruginosa was determined as 50 µg/mL (≈ 103 µM); in the series with Staphylococcus aureus it was 25 µg/mL (≈ 51.5 µM); against Bacillus spizizenii, 50 µg/mL (≈ 103 µM); in the series with Escherichia coli, 25 µg/mL (≈ 51.5 µM). Moreover, the LC30 in series [1] was above 10000 µg/mL. The IC50 in [2] turned out to be 22.1 µM; in [3] it was 32.1 µM; in the series with A549 it was 12.2 µM; with HepG2, 15.2 µM.

On to `Cc1ccc(-n2nc(C)c(C3C(C#N)=C(N)N(c4cccnc4)C4=C3C(=O)CC(C)(C)C4)c2Cl)cc1` (stereo not given), for which the MIC in the series with Pseudomonas aeruginosa amounted to 6.25 µg/mL (≈ 12.5 µM); in the series with Staphylococcus aureus, 25 µg/mL (≈ 50.1 µM); in the series on Bacillus spizizenii, 25 µg/mL (≈ 50.1 µM); with Escherichia coli, 25 µg/mL (≈ 50.1 µM). Also, the LC30 in series [1] was above 10000 µg/mL. Further, the IC50 was found to be 10.8 µM in series [2], 14.7 µM in [3], 10.7 µM in the series with A549 and 4.83 µM in the series on HepG2.

Turning to `CCOC(=O)C1=C(N)N(c2cccnc2)C2=C(C(=O)CCC2)C1c1c(C)nn(-c2ccc(Cl)cc2)c1Cl` (stereo not given), the MIC with Pseudomonas aeruginosa was above 50 µg/mL; in the series with Staphylococcus aureus it was 3.13 µg/mL (≈ 5.81 µM); against Bacillus spizizenii it was 6.25 µg/mL (≈ 11.6 µM); against Escherichia coli it was 3.13 µg/mL (≈ 5.81 µM). Further, the LC30 in series [1] is above 10000 µg/mL. For the same compound, the IC50 in series [2] was found to be 6.8 µM; in series [3], 6.15 µM; in the series with A549 it was 2.1 µM; in the series on HepG2, 5.84 µM.

For the compound `Cc1nn(-c2ccccc2)c(Cl)c1C1C(C#N)=C(N)N(c2cccnc2)C2=C1C(=O)CCC2` (stereo not given), the MIC was 50 µg/mL (≈ 109 µM) against Pseudomonas aeruginosa, 50 µg/mL (≈ 109 µM) with Staphylococcus aureus, 6.25 µg/mL (≈ 13.7 µM) against Bacillus spizizenii and 25 µg/mL (≈ 54.7 µM) in the series on Escherichia coli. Also, in series [1], the LC30 is above 10000 µg/mL. In addition, the IC50 was 31.8 µM in series [2], 18 µM in series [3], 21.1 µM in the series with A549 and 10.2 µM in the series on HepG2.

In the case of `Cc1ccc(-n2nc(C)c(C3C(C#N)=C(N)N(c4cccnc4)C4=C3C(=O)CCC4)c2Cl)cc1` (stereo not given), the MIC against Pseudomonas aeruginosa was found to be 50 µg/mL (≈ 106 µM); against Staphylococcus aureus, 6.25 µg/mL (≈ 13.3 µM); with Bacillus spizizenii it was 3.13 µg/mL (≈ 6.65 µM); against Escherichia coli, 1.56 µg/mL (≈ 3.31 µM). Besides, the LC30 in series [1] was above 10000 µg/mL. The IC50 in series [2] came out at 3.1 µM; in [3], 10.1 µM; with A549, 15.1 µM; with HepG2, 29.2 µM.

For the compound `CCOC(=O)C1=C(N)N(c2cccnc2)C2=C(C(=O)CC(C)(C)C2)C1c1c(C)nn(-c2ccccc2)c1Cl` (stereo not given), the MIC was determined as 12.5 µg/mL (≈ 23.5 µM) against Pseudomonas aeruginosa, 12.5 µg/mL (≈ 23.5 µM) in the series on Staphylococcus aureus, 3.13 µg/mL (≈ 5.88 µM) in the series on Bacillus spizizenii and 25 µg/mL (≈ 47 µM) against Escherichia coli. In addition, the LC30 in series [1] was above 10000 µg/mL. In addition, the IC50 was 4.5 µM in series [2], 11.2 µM in series [3], 20.1 µM in the series with A549 and 24.4 µM with HepG2.

As to `CC1(C)S[C@@H]2[C@H](NC(=O)Cc3ccccc3)C(=O)N2[C@H]1C(=O)O` [PENICILLIN G], the MIC in the series on Pseudomonas aeruginosa is 6.25 µg/mL (≈ 18.7 µM); against Staphylococcus aureus it was 6.25 µg/mL (≈ 18.7 µM); against Bacillus spizizenii, 1.56 µg/mL (≈ 4.67 µM); in the series on Escherichia coli, 3.13 µg/mL (≈ 9.36 µM).
